# Assay results published in ChEMBL document CHEMBL1122426, “Radioiodine-labeled N,N-dimethyl-N'-(2-hydroxy-3-alkyl-5-iodobenzyl)-1,3-propanediamines for brain perfusion imaging” (J Med Chem, 1983).
# Tests used:
# Rattus norvegicus [1] = experiment: Biodistribution of I-125 labeled compound in rat thyroid, 2 min after intravenous injection. value expressed in average % dose per organ; value may range from 0.13 to 0.20; type: ADME, organism-based, Thyroid gland; conditions: in vivo
# Rattus norvegicus [2] = experiment: Biodistribution of I-125 labeled compound in rat brain, 2 min after intravenous injection. value expressed in average % dose per organ; value may range from 1.28 to 1.56; type: ADME, organism-based; conditions: in vivo
# Rattus norvegicus [3] = experiment: Biodistribution of I-125 labeled compound in rat thyroid, 1 hr after intravenous injection. value expressed in average % dose per organ; value may range from 0.18 to 0.25; type: ADME, organism-based, Thyroid gland; conditions: in vivo
# Rattus norvegicus [4] = experiment: Biodistribution of I-125 labeled compound in rat heart, 2 min after intravenous injection. value expressed in average % dose per organ; value may range from 1.95 to 2.54; type: ADME, organism-based; conditions: in vivo
# Rattus norvegicus [5] = experiment: Biodistribution of I-125 labeled compound in rat brain to blood ratio, 2 m in after intravenous injection. value expressed in % dose per gram ratio; type: ADME, organism-based
# In short: (§1)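 Rats given I-125 diamine iv; tissue activity at 2 min or 1 h compared with diluted injected-dose aliquots. % dose per gram approximated as % dose per organ divided by mean organ weight (brain 1.65 g; blood 18 g). Ratio taken from the per-gram values.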
# Rattus norvegicus [6] = experiment: Biodistribution of I-125 labeled compound in rat lungs, 1 hr after intravenous injection. value expressed in average % dose per organ; value may range from 14.0 to 17.9; type: ADME, organism-based, Lung; conditions: in vivo
# Rattus norvegicus [7] = experiment: Biodistribution of I-125 labeled compound in rat liver, 2 min after intravenous injection. value expressed in average % dose per organ; value may range from 8.10 to 8.95; type: ADME, organism-based; conditions: in vivo
# Rattus norvegicus [8] = experiment: Biodistribution of I-125 labeled compound in rat heart, 1 hr after intravenous injection. value expressed in average % dose per organ; value may range from 1.54 to 1.76; type: ADME, organism-based; conditions: in vivo
# Rattus norvegicus [9] = experiment: Biodistribution of I-125 labeled compound in rat lungs, 2 min after intravenous injection. value expressed in average % dose per organ; value may range from 36.9 to 42.9; type: ADME, organism-based, Lung; conditions: in vivo
# Rattus norvegicus [10] = experiment: Biodistribution of I-125 labeled compound in rat liver, 1 hr after intravenous injection. value expressed in average % dose per organ; value may range from 8.10 to 10.6; type: ADME, organism-based; conditions: in vivo
# Rattus norvegicus [11] = experiment: Biodistribution of I-125 labeled compound in rat muscle, 2 min after intravenous injection. value expressed in average % dose per organ; value may range from 7.52 to 9.77; type: ADME, organism-based, Muscle tissue; conditions: in vivo
# Rattus norvegicus [12] = experiment: Biodistribution of I-125 labeled compound in rat brain, 1 hr after intravenous injection. value expressed in average % dose per organ; value may range from 1.39 to 1.47; type: ADME, organism-based; conditions: in vivo
# Rattus norvegicus [13] = experiment: Biodistribution of I-125 labeled compound in rat blood, 1 hr after intravenous injection. value expressed in average % dose per organ; value may range from 1.13 to 1.60; type: ADME, organism-based; conditions: in vivo
# Rattus norvegicus [14] = experiment: Biodistribution of I-125 labeled compound in rat brain to blood ratio, 1 hr after intravenous injection. value expressed in % dose per gram ratio; type: ADME, organism-based; in short: as §1
# [15] = The protein binding ability of compound was expressed in Percent free; type: ADME; conditions: read-out: % free
# In short: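 Binding to pooled human serum was measured by equilibrium dialysis. 0.4 mL serum and 0.4 mL 0.15 M phosphate buffer, pH 7.4, were separated by a membrane, and 0.025 μCi radiolabeled diamine was added on the buffer side. Cells were rotated at 37 °C for 18 h, and aliquots from both sides were weighed and counted. % free = buffer/serum radioactivity concentration ratio × 100. The membrane was also counted.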
# Rattus norvegicus [16] = experiment: Biodistribution of I-125 labeled compound in rat blood, 2 min after intravenous injection. value expressed in average % dose per organ; value may range from 4.84 to 5.25; type: ADME, organism-based; conditions: in vivo
# Rattus norvegicus [17] = species: Rattus norvegicus; experiment: Distribution coefficient at pH 7.0 in rat; type: ADME, organism-based
# In short: (§2)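 Octanol/buffer partition: I-125 labeled diamine mixed with 3 g each of 1-octanol and 0.1 M phosphate buffer at pH 7.0 or 7.4, vortexed 3× 1 min, centrifuged 5 min. Two 0.5 g samples of each layer counted. Value is cpm/g octanol over cpm/g buffer, usually repeated three times.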
# Rattus norvegicus [18] = experiment: Biodistribution of I-125 labeled compound in rat muscle, 1 hr after intravenous injection. value expressed in average % dose per organ; value may range from 11.9 to 16.0; type: ADME, organism-based, Muscle tissue; conditions: in vivo
# Rattus norvegicus [19] = species: Rattus norvegicus; experiment: Distribution coefficient at pH 7.4 in rat; type: ADME, organism-based; in short: as §2
smiles,measurement,setting,value
CCC(C)c1cc(I)cc(CNCCCN(C)C)c1O (centres undefined),Average dose per organ,Rattus norvegicus [1],0.16%
same,Average dose per organ,Rattus norvegicus [2],1.39%
same,Average dose per organ,Rattus norvegicus [3],0.22%
same,Average dose per organ,Rattus norvegicus [4],2.15%
same,Ratio,Rattus norvegicus [5],2.96%
same,Average dose per organ,Rattus norvegicus [6],15.8%
same,Average dose per organ,Rattus norvegicus [7],8.65%
same,Average dose per organ,Rattus norvegicus [8],1.68%
same,Average dose per organ,Rattus norvegicus [9],39.8%
same,Average dose per organ,Rattus norvegicus [10],9.74%
same,Average dose per organ,Rattus norvegicus [11],8.38%
same,Average dose per organ,Rattus norvegicus [12],1.43%
same,Average dose per organ,Rattus norvegicus [13],1.33%
same,Ratio,Rattus norvegicus [14],11.5%
same,fraction unbound,[15],0.0762
same,Average dose per organ,Rattus norvegicus [16],5.05%
same,Distribution coefficient,Rattus norvegicus [17],77.4
same,Average dose per organ,Rattus norvegicus [18],13.3%
same,Distribution coefficient,Rattus norvegicus [19],389
